In brackets after ≈: the same amount, converted by molar mass.
Legend:
[1] = target: Tyrosine-protein kinase JAK2 (Homo sapiens, UniProt O60674); assay: Inhibition of recombinant JAK2 using Poly (Glu,Ala,Tyr) as substrate after 2 hrs by luminescence assay
[2] = target: Tyrosine-protein kinase JAK1 (Homo sapiens, UniProt P23458); assay: Inhibition of recombinant JAK1 using Poly (Glu,Ala,Tyr) as substrate after 2 hrs by luminescence assay
In short: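 Luciferase-coupled ATP-depletion luminescence assay in 50 mM Hepes pH 7.5 with MgCl₂, MnCl₂, BGP, DTT and orthovanadate, 2 h at room temperature. Conditions per target: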

[3] = target: T1, Tyrosine-protein kinase JAK3 (Homo sapiens, UniProt P52333); assay: Inhibition of recombinant JAK3 using Poly (Glu,Ala,Tyr) as substrate after 2 hrs by luminescence assay
T1 sequence (P52333 whole entry): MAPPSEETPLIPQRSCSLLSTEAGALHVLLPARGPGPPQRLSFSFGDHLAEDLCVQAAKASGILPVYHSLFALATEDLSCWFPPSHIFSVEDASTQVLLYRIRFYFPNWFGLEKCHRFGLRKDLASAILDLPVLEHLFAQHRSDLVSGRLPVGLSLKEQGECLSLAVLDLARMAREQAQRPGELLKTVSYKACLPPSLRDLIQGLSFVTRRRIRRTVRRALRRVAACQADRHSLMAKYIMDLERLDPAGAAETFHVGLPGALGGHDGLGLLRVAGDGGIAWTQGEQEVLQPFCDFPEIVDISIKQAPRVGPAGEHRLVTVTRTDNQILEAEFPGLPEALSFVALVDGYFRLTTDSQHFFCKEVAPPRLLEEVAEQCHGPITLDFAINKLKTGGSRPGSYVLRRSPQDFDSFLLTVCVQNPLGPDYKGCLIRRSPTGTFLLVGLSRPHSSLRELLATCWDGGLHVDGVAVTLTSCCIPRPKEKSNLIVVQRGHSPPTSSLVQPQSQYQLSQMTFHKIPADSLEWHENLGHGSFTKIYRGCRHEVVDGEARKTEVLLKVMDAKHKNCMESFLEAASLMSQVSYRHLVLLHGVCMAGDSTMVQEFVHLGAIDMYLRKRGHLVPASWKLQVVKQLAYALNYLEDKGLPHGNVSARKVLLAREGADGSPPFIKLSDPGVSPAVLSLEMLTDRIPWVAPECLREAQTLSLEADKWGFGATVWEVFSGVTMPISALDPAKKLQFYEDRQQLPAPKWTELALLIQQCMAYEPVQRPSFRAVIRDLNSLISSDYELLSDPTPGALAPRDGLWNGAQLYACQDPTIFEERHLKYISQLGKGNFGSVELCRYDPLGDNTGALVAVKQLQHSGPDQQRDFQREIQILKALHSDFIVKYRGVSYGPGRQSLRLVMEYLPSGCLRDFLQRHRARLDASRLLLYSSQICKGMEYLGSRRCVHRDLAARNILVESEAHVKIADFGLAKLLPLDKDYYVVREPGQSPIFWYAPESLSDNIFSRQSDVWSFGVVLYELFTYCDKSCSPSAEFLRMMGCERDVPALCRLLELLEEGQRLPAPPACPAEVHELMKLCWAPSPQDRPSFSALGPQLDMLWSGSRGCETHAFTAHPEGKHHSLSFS

[4] = target: Cyclin-dependent kinase 2/cyclin A (Homo sapiens, UniProt P24941); assay: Inhibition of recombinant CDK2/Cyclin A using RbinG as substrate after 2 hrs by luminescence assay; type: protein-complex assay
[5] = target: T2, Receptor-type tyrosine-protein kinase FLT3 (Homo sapiens, UniProt P36888); assay: Inhibition of recombinant FLT3 using Poly (Glu,Tyr) as substrate after 2 hrs by luminescence assay
T2 sequence (P36888 whole entry): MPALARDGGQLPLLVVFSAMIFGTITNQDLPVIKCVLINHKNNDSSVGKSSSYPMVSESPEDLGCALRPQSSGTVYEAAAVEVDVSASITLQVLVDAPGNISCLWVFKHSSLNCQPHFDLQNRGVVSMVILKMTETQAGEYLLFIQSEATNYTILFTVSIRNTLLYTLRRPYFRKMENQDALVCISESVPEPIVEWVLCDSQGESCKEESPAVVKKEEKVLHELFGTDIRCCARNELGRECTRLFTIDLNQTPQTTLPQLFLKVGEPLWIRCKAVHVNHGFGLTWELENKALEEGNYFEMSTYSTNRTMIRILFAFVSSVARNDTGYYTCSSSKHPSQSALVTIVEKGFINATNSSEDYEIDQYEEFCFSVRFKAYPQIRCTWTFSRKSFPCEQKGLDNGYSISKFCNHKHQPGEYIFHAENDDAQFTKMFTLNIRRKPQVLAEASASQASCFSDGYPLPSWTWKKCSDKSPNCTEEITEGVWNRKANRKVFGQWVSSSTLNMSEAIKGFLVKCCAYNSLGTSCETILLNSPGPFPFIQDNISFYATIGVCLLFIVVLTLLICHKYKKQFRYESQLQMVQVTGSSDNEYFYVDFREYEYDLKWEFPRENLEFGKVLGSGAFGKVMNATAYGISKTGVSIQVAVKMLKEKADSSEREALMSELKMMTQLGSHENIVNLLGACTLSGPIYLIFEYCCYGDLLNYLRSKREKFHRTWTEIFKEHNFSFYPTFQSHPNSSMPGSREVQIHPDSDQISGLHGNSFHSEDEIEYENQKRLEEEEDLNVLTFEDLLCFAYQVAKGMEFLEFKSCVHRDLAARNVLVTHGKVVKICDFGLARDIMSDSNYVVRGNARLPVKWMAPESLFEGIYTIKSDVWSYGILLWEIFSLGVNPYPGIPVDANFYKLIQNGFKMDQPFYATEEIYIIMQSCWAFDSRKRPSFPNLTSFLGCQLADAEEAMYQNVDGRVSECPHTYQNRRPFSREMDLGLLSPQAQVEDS

[6] = target: Non-receptor tyrosine-protein kinase TYK2 (Homo sapiens, UniProt P29597); assay: Inhibition of recombinant TYK2
physchem = details: phosphate buffer saline, pH 7

Sequence of Non-receptor tyrosine-protein kinase TYK2 (P29597 whole entry): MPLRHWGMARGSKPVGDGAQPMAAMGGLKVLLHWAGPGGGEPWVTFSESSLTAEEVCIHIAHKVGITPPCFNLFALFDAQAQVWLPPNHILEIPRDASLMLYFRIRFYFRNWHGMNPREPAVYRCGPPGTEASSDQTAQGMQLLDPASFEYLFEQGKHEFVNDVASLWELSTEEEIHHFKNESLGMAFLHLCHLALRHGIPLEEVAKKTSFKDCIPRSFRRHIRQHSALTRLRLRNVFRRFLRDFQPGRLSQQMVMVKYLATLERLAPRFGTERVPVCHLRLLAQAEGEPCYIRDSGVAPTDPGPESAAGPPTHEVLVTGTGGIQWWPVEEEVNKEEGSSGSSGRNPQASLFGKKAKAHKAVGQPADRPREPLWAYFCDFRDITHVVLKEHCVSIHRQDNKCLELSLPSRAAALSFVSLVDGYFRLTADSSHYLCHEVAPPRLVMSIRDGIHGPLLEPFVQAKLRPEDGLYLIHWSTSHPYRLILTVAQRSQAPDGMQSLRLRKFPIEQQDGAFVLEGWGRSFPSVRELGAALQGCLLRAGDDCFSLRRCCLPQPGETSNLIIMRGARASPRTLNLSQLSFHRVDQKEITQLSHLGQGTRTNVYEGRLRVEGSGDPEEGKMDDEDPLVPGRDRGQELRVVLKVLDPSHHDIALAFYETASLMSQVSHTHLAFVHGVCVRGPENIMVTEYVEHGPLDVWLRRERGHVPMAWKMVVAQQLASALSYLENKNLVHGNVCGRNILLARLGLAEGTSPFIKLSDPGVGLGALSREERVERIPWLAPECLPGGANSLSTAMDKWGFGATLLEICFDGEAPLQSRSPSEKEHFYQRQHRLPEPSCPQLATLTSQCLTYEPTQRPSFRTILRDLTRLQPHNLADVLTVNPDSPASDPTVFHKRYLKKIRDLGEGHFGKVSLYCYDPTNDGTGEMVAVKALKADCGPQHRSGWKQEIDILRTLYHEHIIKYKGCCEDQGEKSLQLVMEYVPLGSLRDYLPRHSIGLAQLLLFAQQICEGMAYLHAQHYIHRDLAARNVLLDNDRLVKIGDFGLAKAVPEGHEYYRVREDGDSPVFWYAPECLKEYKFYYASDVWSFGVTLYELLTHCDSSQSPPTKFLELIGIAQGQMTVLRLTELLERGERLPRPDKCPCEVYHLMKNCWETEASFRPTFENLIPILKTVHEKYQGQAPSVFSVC
Sequence of Tyrosine-protein kinase JAK2 (O60674 whole entry): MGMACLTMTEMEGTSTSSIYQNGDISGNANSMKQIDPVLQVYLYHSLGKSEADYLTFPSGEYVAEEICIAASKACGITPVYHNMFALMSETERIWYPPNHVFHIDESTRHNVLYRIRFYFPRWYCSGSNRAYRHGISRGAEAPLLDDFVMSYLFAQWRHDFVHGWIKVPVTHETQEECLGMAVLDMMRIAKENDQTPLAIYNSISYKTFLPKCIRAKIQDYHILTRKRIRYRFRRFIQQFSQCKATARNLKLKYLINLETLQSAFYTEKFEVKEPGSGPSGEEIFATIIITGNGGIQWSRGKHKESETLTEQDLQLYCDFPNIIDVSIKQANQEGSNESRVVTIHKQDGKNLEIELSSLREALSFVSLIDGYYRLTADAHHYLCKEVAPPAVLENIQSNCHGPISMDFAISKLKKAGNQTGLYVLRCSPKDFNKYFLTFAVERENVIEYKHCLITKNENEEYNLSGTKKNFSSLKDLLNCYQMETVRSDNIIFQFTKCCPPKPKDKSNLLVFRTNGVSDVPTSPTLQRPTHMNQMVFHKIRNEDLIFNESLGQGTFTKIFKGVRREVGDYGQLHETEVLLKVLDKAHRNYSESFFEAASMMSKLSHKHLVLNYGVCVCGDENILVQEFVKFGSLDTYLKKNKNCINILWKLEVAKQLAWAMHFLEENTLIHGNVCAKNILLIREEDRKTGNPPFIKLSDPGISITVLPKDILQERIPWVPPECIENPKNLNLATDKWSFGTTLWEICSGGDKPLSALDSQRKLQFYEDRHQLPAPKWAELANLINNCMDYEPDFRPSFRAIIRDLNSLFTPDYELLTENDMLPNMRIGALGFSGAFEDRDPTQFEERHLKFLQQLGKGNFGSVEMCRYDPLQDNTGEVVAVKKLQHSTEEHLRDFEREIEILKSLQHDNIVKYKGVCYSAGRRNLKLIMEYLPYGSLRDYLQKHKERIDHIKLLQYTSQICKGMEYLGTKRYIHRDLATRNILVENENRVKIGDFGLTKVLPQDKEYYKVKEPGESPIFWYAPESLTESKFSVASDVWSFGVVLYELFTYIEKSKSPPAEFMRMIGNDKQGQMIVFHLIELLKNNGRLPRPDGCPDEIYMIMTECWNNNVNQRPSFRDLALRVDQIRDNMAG
Sequence of Tyrosine-protein kinase JAK1 (P23458 whole entry): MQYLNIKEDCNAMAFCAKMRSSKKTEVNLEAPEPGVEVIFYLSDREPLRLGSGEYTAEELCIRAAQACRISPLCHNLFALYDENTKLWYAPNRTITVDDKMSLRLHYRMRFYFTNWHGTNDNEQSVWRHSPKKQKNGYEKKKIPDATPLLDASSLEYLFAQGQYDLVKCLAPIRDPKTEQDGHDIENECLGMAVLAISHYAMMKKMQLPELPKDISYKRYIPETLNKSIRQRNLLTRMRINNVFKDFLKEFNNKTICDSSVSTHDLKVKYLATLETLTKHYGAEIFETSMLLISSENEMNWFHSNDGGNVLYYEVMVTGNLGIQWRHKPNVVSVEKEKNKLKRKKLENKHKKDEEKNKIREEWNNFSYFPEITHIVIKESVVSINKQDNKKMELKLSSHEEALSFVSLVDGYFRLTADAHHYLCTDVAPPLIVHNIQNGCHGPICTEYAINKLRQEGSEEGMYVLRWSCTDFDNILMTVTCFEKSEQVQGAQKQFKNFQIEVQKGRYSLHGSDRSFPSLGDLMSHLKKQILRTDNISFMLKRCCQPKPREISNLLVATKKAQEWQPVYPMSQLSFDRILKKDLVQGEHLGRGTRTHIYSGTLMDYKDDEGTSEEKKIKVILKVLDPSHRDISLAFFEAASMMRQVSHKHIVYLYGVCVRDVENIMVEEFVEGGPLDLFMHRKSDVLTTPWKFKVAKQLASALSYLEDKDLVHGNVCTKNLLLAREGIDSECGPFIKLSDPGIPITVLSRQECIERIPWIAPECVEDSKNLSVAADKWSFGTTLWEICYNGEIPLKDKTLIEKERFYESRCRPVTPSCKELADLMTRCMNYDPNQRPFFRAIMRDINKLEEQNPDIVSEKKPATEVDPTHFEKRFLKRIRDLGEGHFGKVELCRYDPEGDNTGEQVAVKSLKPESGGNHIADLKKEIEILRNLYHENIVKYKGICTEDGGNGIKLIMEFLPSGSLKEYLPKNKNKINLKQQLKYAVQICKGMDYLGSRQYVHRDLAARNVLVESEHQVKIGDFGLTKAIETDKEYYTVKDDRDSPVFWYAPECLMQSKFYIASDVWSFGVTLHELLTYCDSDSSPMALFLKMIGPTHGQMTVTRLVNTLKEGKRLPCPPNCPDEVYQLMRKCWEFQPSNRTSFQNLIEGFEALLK

Row | SMILES | IC50 [1] [nM] | IC50 [2] [nM] | IC50 [3] [nM] | IC50 [4] [nM] | IC50 [5] [nM] | IC50 [6] [nM] | solubility (physchem) [µg/mL]
1 | Oc1ccc2cc1COCC=CCOCc1cccc(c1)-c1ccnc(n1)N2 (mixture of isomers) | 53 | 400 | 1100 | 210 | 170 | 170 | –
2 | COc1ccc2cc1COCC=CCOc1cccc(c1)-c1ccnc(n1)N2 (mixture of isomers) | 260 | 5800 | – | 360 | 78 | 120 | < 10
3 | CN1CCN(c2ccc3cc2COCC=CCOCc2cccc(c2)-c2ccnc(n2)N3)CC1 (mixture of isomers) | 41 | 3600 | – | > 10000 | 30 | 190 | 26.4
4 | C1=CCOCc2cc(ccc2N2CCOCC2)Nc2nccc(n2)-c2cccc(c2)COC1 (mixture of isomers) | 60 | 8700 | – | > 10000 | 32 | 160 | –
5 | C1=CCOc2cccc(c2)Nc2nccc(n2)-c2cccc(c2)OCC1 (mixture of isomers) | 230 | > 10000 | > 10000 | 330 | 880 | 70 | < 10
6 | Nc1cc2cc(c1)Nc1nccc(n1)-c1cccc(c1)COCC=CCOC2 (mixture of isomers) | 35 | – | – | 240 | 52 | – | 25
7 | C1=CCOCc2cccc(c2)-c2ccnc(n2)Nc2cc(cc(OCCN3CCCC3)c2)COC1 (mixture of isomers) | 48 | 2100 | 830 | 570 | 22 | 80 | 145
8 | ClCCOc1ccc2cc1COCC=CCOCc1cccc(c1)-c1ccnc(n1)N2 (mixture of isomers) | 220 | > 10000 | > 10000 | > 10000 | 76 | 470 | –
9 | CN(C)CCN(C)c1ccc2cc1COCC=CCOCc1cccc(c1)-c1ccnc(n1)N2 (mixture of isomers) | 77 | 3600 | – | 88 | 31 | 71 | 171
10 | Fc1cnc2nc1-c1cccc(c1)COCC=CCOCc1cc(ccc1OCCN1CCCC1)N2 (mixture of isomers) | 17 | 830 | 1000 | 1550 | 15 | 140 | –
11 | COc1ccc2cc1-c1ccnc(n1)Nc1ccc(OCCN3CCCC3)c(c1)COCC=CCOC2 | 330 | 4900 | 7200 | > 10000 | 12 | 620 | –
12 | O=C1CCN(CCOc2ccc3cc2COCC=CCOCc2cccc(c2)-c2ccnc(n2)N3)C1 (mixture of isomers) | 22 | 940 | 380 | 5800 | 67 | 140 | –
13 | O=C1CCCN1CCOc1ccc2cc1COCC=CCOCc1cccc(c1)-c1ccnc(n1)N2 (mixture of isomers) | 22 | 1300 | 500 | 9400 | 140 | 180 | –
14 | COc1ccc2cc1COCC=CCOCc1cccc(c1)-c1ccnc(n1)N2 (mixture of isomers) | 70 | 1900 | 1200 | 860 | 190 | 210 | –
15 | OCCN1CCN(c2ccc3cc2COCC=CCOCc2cccc(c2)-c2ccnc(n2)N3)CC1 | 84 | 3100 | 2500 | 3700 | 70 | 160 | 150 (≈ 308 µM)
16 | CCS(=O)(=O)N1CCN(c2ccc3cc2COCC=CCOCc2cccc(c2)-c2ccnc(n2)N3)CC1 (mixture of isomers) | 150 | > 10000 | > 10000 | > 10000 | 150 | 140 | –
17 | Fc1cc2cc(c1)-c1ccnc(n1)Nc1ccc(OCCN3CCCC3)c(c1)COCC=CCOC2 (mixture of isomers) | 24 | 380 | – | 2000 | 8 | 36 | 2.61
18 | CC(=O)N1CCN(c2ccc3cc2COCC=CCOCc2cccc(c2)-c2ccnc(n2)N3)CC1 (mixture of isomers) | 120 | 2800 | 6000 | 6200 | 38 | 110 | –
19 | C1=CCCOc2cccc(c2)-c2ccnc(n2)Nc2cccc(c2)OCC1 | 1200 | > 10000 | > 10000 | > 10000 | 1100 | 5200 | –
20 | CCN(CC)CCC(=O)Nc1cc2cc(c1)Nc1nccc(n1)-c1cccc(c1)COCC=CCOC2 (mixture of isomers) | 44 | 1900 | 390 | 400 | 78 | 18 | –
21 | C1=CCOCc2cc(ccc2N2CCNCC2)Nc2nccc(n2)-c2cccc(c2)COC1 (mixture of isomers) | 83 | 2500 | 1600 | 3400 | 49 | 140 | 8.79
22 | C1=CCOCc2cccc(c2)-c2ccnc(n2)Nc2cc(cc(OCCN3CCOCC3)c2)COC1 (mixture of isomers) | 96 | 2400 | 3300 | 2700 | 19 | 81 | 40
23 | COc1ccc2cc1COCC=CCCOc1cccc(c1)-c1ccnc(n1)N2 (mixture of isomers) | 130 | 3000 | – | > 10000 | 310 | 150 | –
24 | Fc1ccc2cc1COCC=CCOCc1cc(ccc1OCCN1CCCC1)Nc1nccc-2n1 (mixture of isomers) | 25 | 4600 | 720 | 3250 | 40 | – | –
25 | COc1cc2cc(c1OCCN1CCCC1)COCC=CCOCc1cccc(c1)-c1ccnc(n1)N2 (mixture of isomers) | 36 | 1700 | – | 3400 | 6 | 170 | 154
